Experimental findings from ChEMBL document CHEMBL1132295, “Novel euglycemic and hypolipidemic agents. 4. Pyridyl- and quinolinyl-containing thiazolidinediones” (1999) are described below.

In test [1] the test system is Mus musculus. The test is described as follows: Percentage reduction in plasma glucose after 6 days p.o. dosing at 30 mg/kg in db/db mice. Particulars: route oral. It counts as functional. A digest of the protocol:
(§1)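 Male C57BL/KsJ-db/db mice, 8 weeks old, 4–6 per group, given compound orally once daily for 6 days; vehicle controls received 0.5% CMC (10 mL/kg); rosiglitazone 30 mg/kg as standard. On the last day, retro-orbital blood was taken 1 h post-dose. Plasma glucose and triglyceride were measured by kits. % reduction = [1 − (TT/OT)/(TC/OC)] × 100, using day-0 and control values; mean ± SE, ANOVA, P<0.05.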

Test [2] concerns Mus musculus. Kind of test: Compound was administered at a dose of 30 mg/kg/day to evaluate the percentage reduction in plasma triglyceride (TG) after 6 days of treatment in db/db mice via oral gavage. It counts as functional. A digest of the protocol:
as §1

Test [3] concerns Mus musculus. Kind of test: Compound was administered at a dose of 30 mg/kg/day to evaluate the percentage reduction in plasma triglyceride (TG) after 6 days of treatment in db/db mice via oral gavage; Not significant. It counts as functional, organism-based. The procedure, abridged: as §1
The subject of test [4] is Mus musculus. Kind of test: Compound was administered at a dose of 1 mg/kg/day to evaluate the percentage reduction in plasma glucose(PG) after 14 days of treatment in ob/ob mice via oral gavage.
Test [5] relates to Mus musculus. Kind of test: Compound was administered at a dose of 3 mg/kg/day to evaluate the percentage reduction in plasma glucose(PG) after 14 days of treatment in db/db mice via oral gavage.
The test system of test [6] is Mus musculus. Kind of test: Compound was administered at a dose of 3 mg/kg/day to evaluate the percentage reduction in plasma glucose(PG) after 14 days of treatment in ob/ob mice via oral gavage.
Test [7] deals with Mus musculus. The test is described as follows: Compound was administered at a dose of 10 mg/kg/day to evaluate the percentage reduction in plasma glucose(PG) after 14 days of treatment in db/db mice via oral gavage.
Test [8] has as its system Mus musculus. The test is described as follows: Compound was administered at a dose of 10 mg/kg/day to evaluate the percentage reduction in plasma glucose(PG) after 14 days of treatment in ob/ob mice via oral gavage.
The test system of test [9] is Mus musculus. The test is described as follows: Compound was administered at a dose of 3 mg/kg/day to evaluate the percentage reduction in plasma triglyceride (TG) after 14 days of treatment in db/db mice via oral gavage.
Test [10] deals with Mus musculus. Kind of test: Compound was administered at a dose of 10 mg/kg/day to evaluate the percentage reduction in plasma triglyceride (TG) after 14 days of treatment in db/db mice via oral gavage.
Test [11] deals with Mus musculus. The test is described as follows: Compound was administered at a dose of 100 mg/kg/day to evaluate the percentage reduction in plasma glucose(PG) after 6 days of treatment in db/db mice via oral gavage. It counts as functional. A digest of the protocol: as §1
For test [12], the system named is Mus musculus. Kind of test: Compound was administered at a dose of 100 mg/kg/day to evaluate the percentage reduction in plasma triglyceride (TG) after 6 days of treatment in db/db mice via oral gavage. It is filed as functional. The procedure, abridged: as §1
The subject of test [13] is Mus musculus. The test is described as follows: Compound was administered at a dose of 20 mg/kg/day to evaluate the percentage reduction in plasma glucose(PG) after 14 days of treatment in db/db mice via oral gavage.
For test [14], the system named is Mus musculus. The test is described as follows: Compound was administered at a dose of 20 mg/kg/day to evaluate the percentage reduction in plasma triglyceride (TG) after 14 days of treatment in db/db mice via oral gavage.
Test [15] deals with Mus musculus. The test is described as follows: Compound was administered at a dose of 100 mg/kg/day to evaluate the percentage reduction in plasma triglyceride (TG) after 6 days of treatment in db/db mice via oral gavage; Not significant. It counts as functional, organism-based. The procedure, abridged: as §1
For test [16], the system named is Mus musculus. Kind of test: Compound was administered at a dose of 100 mg/kg/day to evaluate the percentage reduction in plasma glucose(PG) after 6 days of treatment in db/db mice via oral gavage; Not significant. It is filed as functional, organism-based. A digest of the protocol: as §1
Test [17] has as its system Mus musculus. The test is described as follows: Compound was administered at a dose of 30 mg/kg/day to evaluate the percentage reduction in plasma glucose(PG) after 14 days of treatment in ob/ob mice via oral gavage.
The test system of test [18] is Mus musculus. Kind of test: Compound was administered at a dose of 1 mg/kg/day to evaluate the percentage reduction in plasma triglyceride (TG) after 14 days of treatment in ob/ob mice via oral gavage.
For test [19], the system named is Mus musculus. The test is described as follows: Compound was administered at a dose of 3 mg/kg/day to evaluate the percentage reduction in plasma triglyceride (TG) after 14 days of treatment in ob/ob mice via oral gavage.
The test system of test [20] is Mus musculus. Kind of test: Compound was administered at a dose of 10 mg/kg/day to evaluate the percentage reduction in plasma triglyceride (TG) after 14 days of treatment in ob/ob mice via oral gavage.
Test [21] deals with Mus musculus. The test is described as follows: Compound was administered at a dose of 30 mg/kg/day to evaluate the percentage reduction in plasma triglyceride (TG) after 14 days of treatment in ob/ob mice via oral gavage.

In the case of `O=C1NC(=O)C(Cc2ccc(OC[C@@H]3CCCN3c3ccccn3)cc2)S1` (stereo partly drawn), the Reduction in the test on Mus musculus [1] is on record as 52.25%; in the test on Mus musculus [2] it was 65.5%.
For `O=C1NC(=O)C(Cc2ccc(OCC3CN(c4ccccn4)CCO3)cc2)S1` (stereo not drawn) [listing 1 of 2 here], the Reduction result with Mus musculus [3] was “Not significant”.
In the case of `O=C1[N-]C(=O)C(Cc2ccc(OCC3CN(c4ccccn4)CCO3)cc2)S1.[Na+]` (stereo not drawn), the Reduction was determined as 63.5% in the test on Mus musculus [1]; 56.75% in the test with Mus musculus [2]; 30% with Mus musculus [4]; 34.67% in the test on Mus musculus [5]; 35.6% in the test on Mus musculus [6]; 66% in the test with Mus musculus [7]. For the same molecule, the Reduction came to 39.8% in the test with Mus musculus [8], 39.25% in the test with Mus musculus [9] and 39% in the test with Mus musculus [10].
On to `CN(CCOc1ccc(/C=C2\SC(=O)NC2=O)cc1)c1ccccn1`, for which the results for the Reduction in the test on Mus musculus [11] and in the test with Mus musculus [12] were 55.5% and 35%, respectively.
On to `O=C1NC(=O)C(Cc2ccc(OC[C@@H]3CCCN3c3ccc4ccccc4n3)cc2)S1` (stereo partly drawn) [listing 1 of 2 here], for which the Reduction result in the test on Mus musculus [3] is “Not significant”.
As to `O=C1NC(=O)/C(=C\c2ccc(OC[C@@H]3CCCN3c3ccccn3)cc2)S1`, the Reduction with Mus musculus [11] amounted to 57%; in the test with Mus musculus [12], 77.75%.
Consider `O=C(O)/C=C\C(=O)O.O=C1NC(=O)C(Cc2ccc(OC[C@@H]3CCCN3c3ccccn3)cc2)S1` (stereo partly drawn), for which the Reduction with Mus musculus [1] was 62.5%; in the test on Mus musculus [2], 44.75%; in the test with Mus musculus [5] it was 8.5%; in the test with Mus musculus [13], 41.25%; in the test with Mus musculus [9], 41.5%; in the test with Mus musculus [14] it was 34.5%.
On to `Cl.O=C1NC(=O)C(Cc2ccc(OC[C@@H]3CCCN3c3ccc4ccccc4n3)cc2)S1` (stereo partly drawn), for which the Reduction with Mus musculus [1] is recorded as 15.75%.
In the case of `O=C1NC(=O)/C(=C/c2ccc(OCC3CN(c4ccccn4)CCO3)cc2)S1` (stereo not drawn) [listing 1 of 2 here], in the test with Mus musculus [3], the Reduction result is “Not significant”.
With `O=C1NC(=O)/C(=C/c2ccc(OCCN3CCN(c4ccccn4)CC3)cc2)S1`, the Reduction in the test with Mus musculus [11] came to 35.75%; in the test on Mus musculus [12] it was 69.75%.
`O=C1[N-]C(=O)C(Cc2ccc(OC[C@@H]3CCCN3c3ccc4ccccc4n3)cc2)S1.[Na+]` (stereo partly drawn): the Reduction with Mus musculus [1] is recorded as 61.5%; with Mus musculus [2], 24.75%.
In the case of `O=C1NC(=O)/C(=C/c2ccc(OC[C@@H]3CCCN3c3ccc4ccccc4n3)cc2)S1`, the Reduction in the test on Mus musculus [11] was 63.75%; with Mus musculus [15], “Not significant”.
As to `O=C1NC(=O)C(Cc2ccc(OC[C@@H]3CCCN3c3ccc4ccccc4n3)cc2)S1` (stereo partly drawn) [listing 2 of 2 here], the Reduction in the test with Mus musculus [1] came to 72.25%; in the test on Mus musculus [2], 49%.
In the case of `Cl.O=C1NC(=O)C(Cc2ccc(OC[C@@H]3CCCN3c3ccccn3)cc2)S1` (stereo partly drawn), the Reduction with Mus musculus [1] and in the test on Mus musculus [2] was 50.5% each time.
Regarding `Cl.O=C1NC(=O)/C(=C/c2ccc(OCC3CN(c4ccccn4)CCO3)cc2)S1` (stereo not drawn), the Reduction in the test with Mus musculus [1] is 35.5%.
For the molecule `Cc1cc(N2CCC[C@H]2COc2ccc(CC3SC(=O)NC3=O)cc2)nc2ccccc12.Cl` (stereo partly drawn), the Reduction came out at 25.25% in the test with Mus musculus [1] and 42% in the test on Mus musculus [2].
In the case of `O=C1NC(=O)/C(=C/c2ccc(OCC3CCN(c4ccccn4)CC3)cc2)S1`, the Reduction entry is “Not significant” with Mus musculus [16] and 27.33% in the test with Mus musculus [12].
`CN(CCOc1ccc(CC2SC(=O)NC2=O)cc1)c1ccccn1` (stereo in doubt; form 1) [ROSIGLITAZONE]: the Reduction in the test on Mus musculus [1] (30 mg/kg) stood at 64.6%; in the test on Mus musculus [2], 41%; in the test with Mus musculus [5], 41.6%; in the test with Mus musculus [7] it was 47.25%; in the test on Mus musculus [9] it was 47%; with Mus musculus [10] it was 35.25%.
Take `Cc1cc(N2CCC[C@H]2COc2ccc(CC3SC(=O)NC3=O)cc2)nc2ccccc12` (stereo partly drawn): the Reduction stood at 40.5% in the test with Mus musculus [1] and 66.25% with Mus musculus [2].
For the molecule `Cc1cc(N2CCC[C@H]2COc2ccc(CC3SC(=O)NC3=O)cc2)nc2ccccc12.O=C(O)/C=C\C(=O)O` (stereo partly drawn), in the test with Mus musculus [2], the Reduction worked out at 53%.
In the case of `O=C1NC(=O)C(Cc2ccc(OCC3CN(c4ccccn4)CCO3)cc2)S1` (stereo not drawn) [listing 2 of 2 here], in the test with Mus musculus [1], the Reduction is on record as 57.5%.
With `O=C1NC(=O)/C(=C/c2ccc(OCC3CN(c4ccccn4)CCO3)cc2)S1` (stereo not drawn) [listing 2 of 2 here], the figures for the Reduction with Mus musculus [11] and with Mus musculus [12] were 55.25% and 52.5%, respectively.
Take `CN(CCOc1ccc(CC2SC(=O)NC2=O)cc1)c1ccccn1` (stereo in doubt; form 2) [ROSIGLITAZONE]: the Reduction worked out at 35% in the test with Mus musculus [1] (30 mg/kg) and 40.21% with Mus musculus [2].
For the molecule `Cl.O=C1NC(=O)/C(=C/c2ccc(OC[C@@H]3CCCN3c3ccccn3)cc2)S1`, the Reduction is 70.8% with Mus musculus [1]; 31.7% with Mus musculus [2]; 18.8% in the test on Mus musculus [4]; 53.8% with Mus musculus [5]; 50.2% in the test on Mus musculus [6]; 61% with Mus musculus [7]. Moreover, the Reduction was determined as 42.4% in the test on Mus musculus [8]; 37.2% with Mus musculus [17]; 46.6% in the test with Mus musculus [18]; 39.33% with Mus musculus [19]; 43.8% with Mus musculus [10]; 35% with Mus musculus [20]. In the test on Mus musculus [21], this molecule came in with a Reduction of 53%.
As for `Cc1cc(N2CCC[C@H]2COc2ccc(CC3SC(=O)[N-]C3=O)cc2)nc2ccccc12.[Na+]` (stereo partly drawn), the Reduction in the test with Mus musculus [1] amounted to 30.25%; with Mus musculus [2] it was 58.5%.
For the molecule `O=C1[N-]C(=O)C(Cc2ccc(OC[C@@H]3CCCN3c3ccccn3)cc2)S1.[Na+]` (stereo partly drawn), in the test with Mus musculus [1], the Reduction came to 65.5%.
With `O=C1NC(=O)/C(=C/c2ccc(OC3CCN(c4ccccn4)CC3)cc2)S1`, the Reduction came out at 38% in the test with Mus musculus [11] and 40.25% in the test on Mus musculus [12].
As for `O=C1[N-]C(=O)/C(=C/c2ccc(OC[C@@H]3CCCN3c3ccccn3)cc2)S1.[Na+]`, the Reduction amounted to 56.5% in the test with Mus musculus [1] and 56% in the test with Mus musculus [2].
As for `O=C(O)/C=C\C(=O)O.O=C1NC(=O)/C(=C/c2ccc(OC[C@@H]3CCCN3c3ccccn3)cc2)S1`, the Reduction with Mus musculus [1] is 63.6%; in the test on Mus musculus [2] it was 66.4%; in the test on Mus musculus [4] it was 52.4%; in the test on Mus musculus [5] it was 12.75%; in the test with Mus musculus [6] it was 40.25%; in the test on Mus musculus [7] it was 49.6%. Besides, the Reduction worked out at 69.25% in the test with Mus musculus [8]; 73% with Mus musculus [17]; 65.75% in the test on Mus musculus [18]; 59% in the test on Mus musculus [19]; 75% in the test on Mus musculus [9]; 78.4% with Mus musculus [10]. In addition, the Reduction in the test on Mus musculus [20] came to 41.5%; with Mus musculus [21] it was 68.5%.
